Data set [1] relates to Acinetobacter baumannii. In words: Growth inhibition of multidrug-resistant Acinetobacter baumannii ATCC BAA 18002 after 48 hrs by resazurin dye based broth microdilution method. It counts as functional. The following applies: ATCC BAA 18002, 48 h. In a few lines: (§1)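 Broth microdilution in tryptic soy broth. Mid-log cultures (OD600 0.5) treated with serial dilutions from a DMSO stock (1 mg per 100 μL) for 48 h at 37 °C. Resazurin (stock 0.02%) then added for 1 h at 37 °C. MIC is the lowest concentration staying blue; MBC is blue retained over 4 h (99.9% kill), with CFU plating when needed.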
Background: Alamar Blue is a resazurin reagent that responds to reducing activity.

The subject of data set [2] is Acinetobacter baumannii. Briefly: Synergistic bactericidal activity against Acinetobacter baumannii ATCC 19606 at 60:1 compound to doxycycline ratio after 48 hrs by resazurin dye based microdilution broth checkerboard method. It counts as functional. As to conditions: ATCC 19606 = CIP 70.34 = JCM 6841, 48 h, read-out: MBC99.9. In a few lines: (§2)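 Checkerboard broth microdilution of drug pairs in tryptic soy broth on mid-log cultures (OD 0.5), 48 h at 37 °C. Growth read by resazurin (pink growth, blue no growth). MBC is blue retained over 4 h, CFU plating where needed. ΣFIC = C_A/MIC_A + C_B/MIC_B, taken at the growth/no-growth interface wells; ΣFIC <0.5 counts as synergy.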

Data set [3] concerns Acinetobacter baumannii. In words: Synergistic antibacterial activity against Acinetobacter baumannii ATCC 19606 at 2:1 compound to doxycycline ratio after 48 hrs by resazurin dye based microdilution broth checkerboard method. It counts as functional. As to conditions: ATCC 19606 = CIP 70.34 = JCM 6841, 48 h. In a few lines:
as §2

In data set [4] the test system is Acinetobacter baumannii. In words: Synergistic bactericidal activity against multidrug-resistant Acinetobacter baumannii ATCC […] at 60:1 compound to doxycycline ratio […] by resazurin dye based microdilution broth checkerboard method. In kind it is functional. The following applies: read-out: MBC99.9.
Data set [5] relates to Klebsiella pneumoniae. Briefly: Synergistic antibacterial activity against Klebsiella pneumoniae ATCC 8047 at 35:1 compound to doxycycline ratio after 48 hrs by resazurin dye based microdilution broth checkerboard method. In kind it is functional. The following applies: ATCC 8047, 48 h. In a few lines: as §2
Data set [6] concerns Klebsiella pneumoniae. Briefly: Growth inhibition of Klebsiella pneumoniae ATCC 8047 after 48 hrs by resazurin dye based microdilution method. It counts as functional. The following applies: ATCC 8047, 48 h. Put shortly:
as §1

Another data set relates to Escherichia coli. In words: Synergistic antibacterial activity against Escherichia coli ATCC 10798 at 35:1 compound to doxycycline ratio after 48 hrs by resazurin dye based microdilution broth checkerboard method. As to conditions: ATCC 10798, 48 h. It counts as functional. Put shortly:
as §2

Data set [7] has as its system Pseudomonas aeruginosa. In words: Synergistic bactericidal activity against Pseudomonas aeruginosa ATCC 27853 at 60:1 compound to doxycycline ratio after 48 hrs by resazurin dye based microdilution broth checkerboard method. It counts as functional. As to conditions: ATCC 27853, 48 h, read-out: MBC99.9. Put shortly: as §2
The test system of data set [8] is Pseudomonas aeruginosa. Briefly: Synergistic antibacterial activity against Pseudomonas aeruginosa ATCC 27853 at 35:1 compound to doxycycline ratio after 48 hrs by resazurin dye based microdilution broth checkerboard method. In kind it is functional. As to conditions: ATCC 27853, 48 h. In a few lines: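 Microdilution broth checkerboard of the compound combined with doxycycline, using the resazurin broth method (48 h, 37 °C, blue = no growth). ΣFIC = C_A/MIC_A + C_B/MIC_B, taken at the growth–no growth interface wells; ΣFIC below 0.5 is scored as synergy. MBC for the fixed-ratio combinations read as the 4 h resazurin endpoint.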

For data set [9], the system named is Pseudomonas aeruginosa. Briefly: Growth inhibition of Pseudomonas aeruginosa ATCC 27853 at 2:1 compound to doxycycline ratio after 48 hrs by resazurin dye based microdilution method. It counts as functional. The following applies: ATCC 27853, 48 h. Put shortly:
as §2

Data set [10] has as its system Pseudomonas aeruginosa. In words: Growth inhibition of Pseudomonas aeruginosa ATCC 27853 after 48 hrs by resazurin dye based microdilution method. It counts as functional. The following applies: ATCC 27853, 48 h. Put shortly:
as §1

For the next data set, the system named is Staphylococcus aureus. In words: Growth inhibition of Staphylococcus aureus ATCC 25923 after 48 hrs by resazurin dye based microdilution method. In kind it is functional. The following applies: ATCC 25923, 48 h. Put shortly:
as §1

Data set [11] concerns Mycobacterium tuberculosis. Briefly: Synergistic bactericidal activity against Mycobacterium tuberculosis H37Rv at 2:1 compound to doxycycline ratio after 48 hrs by resazurin dye based microdilution broth checkerboard method. In kind it is functional. As to conditions: read-out: MBC99.9.
For data set [12], the system named is Mycobacterium tuberculosis. Briefly: Bactericidal activity against Mycobacterium tuberculosis H37Rv after 48 hrs by resazurin dye based microdilution method. It counts as functional. The following applies: read-out: MBC99.9.
Data set [13] concerns Acinetobacter baumannii. In words: Potentiation of doxycycline-induced antimicrobial activity against Acinetobacter baumannii ATCC 19606 at 0.2 ug/ml in presence of 0.025 ug/ml doxycycline by microdilution broth checkerboard method. In kind it is functional, ATCC 19606 = CIP 70.34 = JCM 6841. In a few lines:
(§3)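 A. baumannii ATCC 19606 in a broth microdilution checkerboard with doxycycline, 96 concentration combinations. ΣFIC = C_A/MIC_A + C_B/MIC_B, taken for wells at the growth/no-growth interface; ΣFIC <0.5 counts as synergy.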
In general terms: In broth dilution the organism is exposed to a series of concentrations in liquid medium.

The subject of data set [14] is Acinetobacter baumannii. Briefly: Potentiation of doxycycline-induced antimicrobial activity against Acinetobacter baumannii ATCC 19606 at 1.56 ug/ml in presence of 0.025 ug/ml doxycycline by microdilution broth checkerboard method. It counts as functional, ATCC 19606 = CIP 70.34 = JCM 6841. Put shortly:
as §3

The test system of data set [15] is Acinetobacter baumannii. In words: Potentiation of doxycycline-induced antimicrobial activity against Acinetobacter baumannii ATCC 19606 at 0.20 ug/ml in presence of 0.05 ug/ml doxycycline by microdilution broth checkerboard method. It counts as functional, ATCC 19606 = CIP 70.34 = JCM 6841. Put shortly:
as §3

Data set [16] in a line: Half life in Sprague-Dawley rat liver microsomes at 500 ng/ml by LC/MS analysis. In kind it is ADME, microsome. Put shortly: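 Pooled Sprague-Dawley rat liver microsomes at 1 mg/mL protein in 100 mM phosphate, pH 7.4. Compound at 500 ng/mL final; verapamil as positive control. Pre-equilibrated 5 min at 37 °C, then 1 mM NADPH added. Triplicate samples at 0, 5, 10, 20, 30, 45 and 60 min, quenched in 4 volumes of cold methanol, analysed by LC-MS.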

The nature of data set [17]: Safety index, ratio of compound IC50 to valnemulin IC50 for African green monkey Vero cells. The following applies: chlorocebus sabaeus, read-out: Ratio IC50. In kind it is ADME, cell-based.
A short description of data set [18]: Protein binding in rat plasma at 500 to 5000 ng/ml after 4 hrs by LC/MS analysis. In kind it is ADME, cell-free. In a few lines:
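Equilibrium dialysis (MWCO 6000–8000) of Sprague-Dawley rat plasma (lithium heparin) spiked at 500 and 5000 ng/mL, in duplicate, against isotonic phosphate buffer pH 7.4. 4 h at 37 °C, about 100 rpm. Methanol with internal standard, LC-MS. Free fraction = buffer/plasma concentration; reported as % bound. Verapamil as reference.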

Data set [19] has as its system Acinetobacter baumannii. Briefly: Synergistic antibacterial activity against Acinetobacter baumannii ATCC 19606 infected in C57BL/6 mouse assessed as survival rate at compound to doxycycline ratio of 35:1 at 20 mg/kg, ip administered as single dose measured for 5 days (reference value: <20%). In kind it is functional. The following applies: ATCC 19606 = CIP 70.34 = JCM 6841, ip, 120 h. Put shortly:
(§4)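 C57BL/6 mice (n = 5 per group; 4 untreated controls) infected intraperitoneally with A. baumannii ATCC19606 grown at 37 °C and collected by centrifugation, at a dose giving 75% death. Single intraperitoneal dose (2 to 60 mg/kg) given 1 h after infection. Mice monitored for 5 days, with death as the end point; survival rate recorded.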

Data set [20] is described as follows: Solubility of the compound in water at 10 mg after 24 hrs by HPLC based shake flask method. It counts as physicochemical.
For data set [21], the system named is Acinetobacter baumannii. In words: Antibacterial activity against Acinetobacter baumannii ATCC 19606 infected in C57BL/6 mouse assessed as survival rate at 4 mg/kg, ip administered as single dose measured for 5 days (reference value: <20%). In kind it is functional. The following applies: ATCC 19606 = CIP 70.34 = JCM 6841, ip, 120 h. In a few lines: as §4

The nature of data set [22]: Efflux ratio of apparent permeability in human Caco2 cells. It counts as ADME, cell-based. The following applies: Caco-2. A general note: Passage across Caco-2 layers is used to estimate intestinal permeability.

Values after ≈ are worked out from the molar mass of the structure shown.

On to `C=C[C@]1(C)C[C@@H](OC(=O)CSC(C)(C)CNC(=O)[C@H](N)C(C)C)[C@]2(C)[C@H](C)CC[C@]3(CC[C@@H](O)[C@H]32)[C@@H](C)[C@@H]1O`, for which the MIC against Acinetobacter baumannii [1] is 6.25 µg/mL (≈ 11 µM); in the data set with Acinetobacter baumannii [3], 0.5 µg/mL; with Klebsiella pneumoniae [5] it was 0.78 µg/mL; with Klebsiella pneumoniae [6], less than 6.25 µg/mL; with Escherichia coli, 0.25 µg/mL; in the data set with Pseudomonas aeruginosa [8] it was 12.5 µg/mL. Moreover, the MIC with Pseudomonas aeruginosa [9] was 6.25 µg/mL; against Pseudomonas aeruginosa [10], more than 25 µg/mL; against Staphylococcus aureus it was 12.5 µg/mL (≈ 22.1 µM). For the same compound, the MBC with Acinetobacter baumannii [2] came out at 2 µg/mL; with Acinetobacter baumannii [4] it was 6.25 µg/mL; in the data set on Pseudomonas aeruginosa [7], 25 µg/mL; in data set [11] it was 6.25 µg/mL; in data set [12] it was 6.25 µg/mL (≈ 11 µM). The “fractional inhibitory concentration index (FICI)” value in the data set with Acinetobacter baumannii [13] is 0.16; in the data set on Acinetobacter baumannii [14] it was 0.38; in the data set on Acinetobacter baumannii [15], 0.28. For the same compound, in data set [16], the t1/2 is more than 1 h. Besides, the selectivity ratio in data set [17] came out at 2.85. In data set [18], the PPB was 76.9%. Further, the survival at 20 mg/kg with Acinetobacter baumannii [19] stood at 100%. The solubility result in data set [20] was “Soluble”. The survival at 4 mg/kg in the data set on Acinetobacter baumannii [21] was found to be 80%. Moreover, the efflux ratio in [22] was found to be 5.

For orientation: MIC means the lowest concentration found to suppress growth. A word on the efflux ratio: it is a quotient of directional permeabilities that is used to spot active efflux.
